According to ChEMBL document CHEMBL5058577, “EUbOPEN Chemogenomics Library 2 (Multiplex)” (2022):

System: Fibroblast
Experiment: Multiplex assay against human fibroblast
Assay type: toxicity, cell-based
How it was run: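 Tubulin, mitochondrial-mass and membrane-permeability phenotypes are per cents of healthy-nucleus cells. Cells were gated by CellPathfinder machine learning into Hoechst high-intensity objects or normal cells, normal cells into healthy, pyknosed or fragmented nuclei, and pyknosed cells into mitotic or apoptotic. Before that, live cells stained at seeding with Hoechst33342, BioTracker Green Microtubule Cytoskeleton Dye, MitoTracker Red and Annexin V Alexa Fluor 680 were imaged on a CQ1 microscope at 37°C and 5% CO2 after compound addition.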

[1] = 12 h, 1 µM, compound concentration 1 uM, replicate 1
[2] = 12 h, 1 µM, compound concentration 1 uM, replicate 2
[3] = 12 h, 10 µM, compound concentration 10 uM, replicate 1
[4] = 12 h, 10 µM, compound concentration 10 uM, replicate 2
[5] = 24 h, 1 µM, compound concentration 1 uM, replicate 1
[6] = 24 h, 1 µM, compound concentration 1 uM, replicate 2
[7] = 24 h, 10 µM, compound concentration 10 uM, replicate 1
[8] = 24 h, 10 µM, compound concentration 10 uM, replicate 2
[9] = 48 h, 1 µM, compound concentration 1 uM, replicate 1
[10] = 48 h, 1 µM, compound concentration 1 uM, replicate 2
[11] = 48 h, 10 µM, compound concentration 10 uM, replicate 1
[12] = 48 h, 10 µM, compound concentration 10 uM, replicate 2

CC(F)(F)CN1CCOc2c(nn(-c3ccccc3Cl)c2-c2ccc(Cl)cc2)C1=O
Population Apoptotic (%) [1]: 42% | Population Healthy Nuclei (%) [1]: 66% | Population Hoechst High Intensity Objects (%) [1]: 0% | Population Mitochondria Different-Phenotype (%) [1]: 4% | Population Mitotic Cells (%) [1]: 57% | Population Normal (%) [1]: 99% | Population Pyknosed Nuclei (%) [1]: 15% | Total Cell Count [1]: 125 | Population Apoptotic (%) [2]: 31% | Population Healthy Nuclei (%) [2]: 48% | Population Mitochondria Different-Phenotype (%) [2]: 10% | Population Mitotic Cells (%) [2]: 68% | Population Normal (%) [2]: 93% | Population Pyknosed Nuclei (%) [2]: 25% | Population Tubulin-Different-Phenotype (%) [2]: 61% | Total Cell Count [2]: 122 | Population Apoptotic (%) [3]: 47% | Population Healthy Nuclei (%) [3]: 66% | Population Hoechst High Intensity Objects (%) [3]: 1% | Population Mitochondria Different-Phenotype (%) [3]: 19% | Population Mitotic Cells (%) [3]: 52% | Population Normal (%) [3]: 98% | Population Pyknosed Nuclei (%) [3]: 17% | Population Tubulin-Different-Phenotype (%) [3]: 49% | Total Cell Count [3]: 109 | Population Apoptotic (%) [4]: 30% | Population Healthy Nuclei (%) [4]: 53% | Population Hoechst High Intensity Objects (%) [4]: 5% | Population Mitochondria Different-Phenotype (%) [4]: 8% | Population Mitotic Cells (%) [4]: 70% | Population Normal (%) [4]: 94% | Population Pyknosed Nuclei (%) [4]: 15% | Population Tubulin-Different-Phenotype (%) [4]: 57% | Total Cell Count [4]: 134 | Population Apoptotic (%) [5]: 61% | Population Healthy Nuclei (%) [5]: 65% | Population Hoechst High Intensity Objects (%) [5]: 1% | Population Mitochondria Different-Phenotype (%) [5]: 2% | Population Mitotic Cells (%) [5]: 38% | Population Normal (%) [5]: 98% | Population Pyknosed Nuclei (%) [5]: 15% | Total Cell Count [5]: 119 | Population Apoptotic (%) [6]: 64% | Population Healthy Nuclei (%) [6]: 52% | Population Hoechst High Intensity Objects (%) [6]: 4% | Population Mitochondria Different-Phenotype (%) [6]: 10% | Population Mitotic Cells (%) [6]: 36% | Population Normal (%) [6]: 95% | Population Pyknosed Nuclei (%) [6]: 20% | Population Tubulin-Different-Phenotype (%) [6]: 75% | Total Cell Count [6]: 129 | Population Apoptotic (%) [7]: 33% | Population Healthy Nuclei (%) [7]: 65% | Population Hoechst High Intensity Objects (%) [7]: 0% | Population Mitochondria Different-Phenotype (%) [7]: 26% | Population Mitotic Cells (%) [7]: 66% | Population Normal (%) [7]: 99% | Population Pyknosed Nuclei (%) [7]: 10% | Population Tubulin-Different-Phenotype (%) [7]: 58% | Total Cell Count [7]: 111 | Population Apoptotic (%) [8]: 35% | Population Healthy Nuclei (%) [8]: 54% | Population Hoechst High Intensity Objects (%) [8]: 1% | Population Mitochondria Different-Phenotype (%) [8]: 10% | Population Mitotic Cells (%) [8]: 64% | Population Normal (%) [8]: 98% | Population Pyknosed Nuclei (%) [8]: 14% | Population Tubulin-Different-Phenotype (%) [8]: 60% | Total Cell Count [8]: 121 | Population Apoptotic (%) [9]: 56% | Population Healthy Nuclei (%) [9]: 63% | Population Hoechst High Intensity Objects (%) [9]: 1% | Population Mitochondria Different-Phenotype (%) [9]: 2% | Population Mitotic Cells (%) [9]: 43% | Population Normal (%) [9]: 98% | Population Pyknosed Nuclei (%) [9]: 11% | Population Tubulin-Different-Phenotype (%) [9]: 35% | Total Cell Count [9]: 136 | Population Apoptotic (%) [10]: 40% | Population Healthy Nuclei (%) [10]: 53% | Population Hoechst High Intensity Objects (%) [10]: 4% | Population Mitochondria Different-Phenotype (%) [10]: 21% | Population Mitotic Cells (%) [10]: 60% | Population Normal (%) [10]: 95% | Population Pyknosed Nuclei (%) [10]: 7% | Population Tubulin-Different-Phenotype (%) [10]: 72% | Total Cell Count [10]: 135 | Population Apoptotic (%) [11]: 78% | Population Healthy Nuclei (%) [11]: 56% | Population Hoechst High Intensity Objects (%) [11]: 1% | Population Mitochondria Different-Phenotype (%) [11]: 22% | Population Mitotic Cells (%) [11]: 21% | Population Normal (%) [11]: 98% | Population Pyknosed Nuclei (%) [11]: 11% | Total Cell Count [11]: 120 | Population Apoptotic (%) [12]: 54% | Population Healthy Nuclei (%) [12]: 54% | Population Mitochondria Different-Phenotype (%) [12]: 7% | Population Mitotic Cells (%) [12]: 45% | Population Pyknosed Nuclei (%) [12]: 7% | Population Tubulin-Different-Phenotype (%) [12]: 57% | Total Cell Count [12]: 141

COc1cc2nc(N3CCN(C(=O)COc4c(OC)cccc4C(C)C)CC3)nc(N)c2cc1OC.Cl.Cl
Population Apoptotic (%) [1]: 50% | Population Fragmented Nuclei (%) [1]: 17% | Population Healthy Nuclei (%) [1]: 51% | Population Hoechst High Intensity Objects (%) [1]: 4% | Population Membrane Permeable-Phenotype (%) [1]: 3% | Population Mitochondria Different-Phenotype (%) [1]: 6% | Population Mitotic Cells (%) [1]: 50% | Population Normal (%) [1]: 95% | Population Pyknosed Nuclei (%) [1]: 30% | Population Tubulin-Different-Phenotype (%) [1]: 40% | Total Cell Count [1]: 123 | Population Apoptotic (%) [2]: 36% | Population Fragmented Nuclei (%) [2]: 39% | Population Healthy Nuclei (%) [2]: 42% | Population Hoechst High Intensity Objects (%) [2]: 9% | Population Membrane Permeable-Phenotype (%) [2]: 5% | Population Mitochondria Different-Phenotype (%) [2]: 7% | Population Mitotic Cells (%) [2]: 63% | Population Normal (%) [2]: 90% | Population Pyknosed Nuclei (%) [2]: 18% | Population Tubulin-Different-Phenotype (%) [2]: 43% | Total Cell Count [2]: 182 | Population Apoptotic (%) [3]: 33% | Population Fragmented Nuclei (%) [3]: 13% | Population Healthy Nuclei (%) [3]: 47% | Population Hoechst High Intensity Objects (%) [3]: 20% | Population Membrane Permeable-Phenotype (%) [3]: 0% | Population Mitochondria Different-Phenotype (%) [3]: 15% | Population Mitotic Cells (%) [3]: 66% | Population Normal (%) [3]: 79% | Population Pyknosed Nuclei (%) [3]: 38% | Population Tubulin-Different-Phenotype (%) [3]: 63% | Total Cell Count [3]: 346 | Population Apoptotic (%) [4]: 29% | Population Fragmented Nuclei (%) [4]: 22% | Population Healthy Nuclei (%) [4]: 46% | Population Hoechst High Intensity Objects (%) [4]: 10% | Population Membrane Permeable-Phenotype (%) [4]: 4% | Population Mitochondria Different-Phenotype (%) [4]: 8% | Population Mitotic Cells (%) [4]: 70% | Population Normal (%) [4]: 89% | Population Pyknosed Nuclei (%) [4]: 30% | Population Tubulin-Different-Phenotype (%) [4]: 56% | Total Cell Count [4]: 283 | Population Apoptotic (%) [5]: 68% | Population Fragmented Nuclei (%) [5]: 23% | Population Healthy Nuclei (%) [5]: 58% | Population Hoechst High Intensity Objects (%) [5]: 3% | Population Membrane Permeable-Phenotype (%) [5]: 1% | Population Mitochondria Different-Phenotype (%) [5]: 9% | Population Mitotic Cells (%) [5]: 31% | Population Normal (%) [5]: 96% | Population Pyknosed Nuclei (%) [5]: 17% | Population Tubulin-Different-Phenotype (%) [5]: 39% | Total Cell Count [5]: 128 | Population Apoptotic (%) [6]: 57% | Population Fragmented Nuclei (%) [6]: 40% | Population Healthy Nuclei (%) [6]: 42% | Population Hoechst High Intensity Objects (%) [6]: 11% | Population Membrane Permeable-Phenotype (%) [6]: 5% | Population Mitochondria Different-Phenotype (%) [6]: 11% | Population Mitotic Cells (%) [6]: 42% | Population Normal (%) [6]: 88% | Population Tubulin-Different-Phenotype (%) [6]: 50% | Total Cell Count [6]: 180 | Population Apoptotic (%) [7]: 40% | Population Fragmented Nuclei (%) [7]: 13% | Population Healthy Nuclei (%) [7]: 45% | Population Hoechst High Intensity Objects (%) [7]: 39% | Population Membrane Permeable-Phenotype (%) [7]: 0% | Population Mitochondria Different-Phenotype (%) [7]: 17% | Population Mitotic Cells (%) [7]: 60% | Population Normal (%) [7]: 60% | Population Pyknosed Nuclei (%) [7]: 41% | Population Tubulin-Different-Phenotype (%) [7]: 38% | Total Cell Count [7]: 344 | Population Apoptotic (%) [8]: 33% | Population Fragmented Nuclei (%) [8]: 25% | Population Healthy Nuclei (%) [8]: 40% | Population Hoechst High Intensity Objects (%) [8]: 23% | Population Membrane Permeable-Phenotype (%) [8]: 4% | Population Mitochondria Different-Phenotype (%) [8]: 5% | Population Mitotic Cells (%) [8]: 66% | Population Normal (%) [8]: 76% | Population Pyknosed Nuclei (%) [8]: 34% | Population Tubulin-Different-Phenotype (%) [8]: 47% | Total Cell Count [8]: 273 | Population Apoptotic (%) [9]: 65% | Population Fragmented Nuclei (%) [9]: 31% | Population Healthy Nuclei (%) [9]: 51% | Population Hoechst High Intensity Objects (%) [9]: 4% | Population Membrane Permeable-Phenotype (%) [9]: 0% | Population Mitochondria Different-Phenotype (%) [9]: 11% | Population Mitotic Cells (%) [9]: 35% | Population Normal (%) [9]: 96% | Population Pyknosed Nuclei (%) [9]: 16% | Population Tubulin-Different-Phenotype (%) [9]: 30% | Total Cell Count [9]: 125 | Population Apoptotic (%) [10]: 42% | Population Fragmented Nuclei (%) [10]: 45% | Population Healthy Nuclei (%) [10]: 43% | Population Hoechst High Intensity Objects (%) [10]: 10% | Population Membrane Permeable-Phenotype (%) [10]: 8% | Population Mitochondria Different-Phenotype (%) [10]: 10% | Population Mitotic Cells (%) [10]: 57% | Population Normal (%) [10]: 89% | Population Pyknosed Nuclei (%) [10]: 11% | Population Tubulin-Different-Phenotype (%) [10]: 57% | Total Cell Count [10]: 193 | Population Apoptotic (%) [11]: 45% | Population Fragmented Nuclei (%) [11]: 12% | Population Healthy Nuclei (%) [11]: 45% | Population Hoechst High Intensity Objects (%) [11]: 52% | Population Membrane Permeable-Phenotype (%) [11]: 2% | Population Mitochondria Different-Phenotype (%) [11]: 10% | Population Mitotic Cells (%) [11]: 54% | Population Normal (%) [11]: 47% | Population Pyknosed Nuclei (%) [11]: 42% | Population Tubulin-Different-Phenotype (%) [11]: 42% | Total Cell Count [11]: 358 | Population Apoptotic (%) [12]: 30% | Population Fragmented Nuclei (%) [12]: 33% | Population Healthy Nuclei (%) [12]: 33% | Population Hoechst High Intensity Objects (%) [12]: 31% | Population Membrane Permeable-Phenotype (%) [12]: 9% | Population Mitochondria Different-Phenotype (%) [12]: 0% | Population Mitotic Cells (%) [12]: 69% | Population Normal (%) [12]: 68% | Population Pyknosed Nuclei (%) [12]: 33% | Population Tubulin-Different-Phenotype (%) [12]: 43% | Total Cell Count [12]: 311
